Laboratory results published in ChEMBL document CHEMBL1143402 (PLoS Med, 2006).

What was measured:
[1] = Stability in rabbit liver microsomes; assay type: ADME, Oryctolagus cuniculus, Microsome
How it was run: (§1)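 Liver microsomes (1 mg/ml protein) incubated with 100 µM drug, 2.5 mM NADPH and 2.5 mM NADH in 100 mM phosphate pH 7.4 with 1% DMSO. Run in duplicate, 2 h at 37 °C with shaking. Extracted with acetonitrile/ethyl acetate; analysed by HPLC and LC-ESI-MS/MS.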

[2] = test system: Mycobacterium tuberculosis; test: Antimycobacterial activity against Mycobacterium tuberculosis Kurono infected po dosed BALB/c mouse assessed as reduction in viable lung bacterial count administered once daily; assay type: functional, organism-based
How it was run: (§2)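 From day 1, randomised by body weight (n = 5/group) and dosed orally once daily for 10 d, 10 to 0.313 mg/kg in 2-fold steps, in 5% gum arabic. Lung homogenates plated on 7H11 agar, colonies counted after 14 d; log10 CFU.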

[3] = test system: Salmonella typhimurium; test: Toxic mutagenic effect in Salmonella Typhimurium TA1535 in presence of rat liver microsomes after 48 hrs by bacterial reverse mutation test; assay type: toxicity, organism-based; details: salmonella enterica subsp. enterica serovar typhimurium
[4] = Stability in monkey liver microsomes; assay type: ADME, Macaca mulatta, Microsome; details: rhesus monkey; how it was run: as §1
[5] = test system: Mycobacterium tuberculosis; test: Antimycobacterial activity against Mycobacterium tuberculosis H37Rv in human THP1 cells after 4 hrs; assay type: functional, organism-based; details: THP-1
How it was run: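 PMA-differentiated human THP-1 macrophages infected 4 h with H37Rv, washed, then 20 µg/ml SM for 20 h to kill extracellular bacilli. Compound pulse for 4 h, washout, further 68-h culture. Lysis in 0.1% SDS, plating on 7H11 agar, colonies counted after 16 d at 37 °C; n = 3.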

[6] = test system: Salmonella typhimurium; test: Toxic mutagenic effect in Salmonella Typhimurium TA98 in presence of rat liver microsomes after 48 hrs by bacterial reverse mutation test; assay type: toxicity, organism-based; details: salmonella enterica subsp. enterica serovar typhimurium
[7] = Stability in dog liver microsomes; assay type: ADME, Canis lupus familiaris, Microsome; how it was run: as §1
[8] = test system: Liver microsomes; test: Stability in human liver microsomes; assay type: ADME, Microsome; how it was run: as §1
[9] = Stability in mouse liver microsomes; assay type: ADME, Microsome; how it was run: as §1
[10] = test system: Liver microsomes; test: Stability in rat liver microsomes; assay type: ADME, Microsome; how it was run: as §1
[11] = test system: Mycobacterium tuberculosis; test: Antimycobacterial activity against Mycobacterium tuberculosis Kurono infected po dosed immunocompromized BALB/c mouse assessed as reduction in viable lung bacterial count administered once daily; assay type: functional, organism-based; how it was run: as §2
[12] = test system: Salmonella typhimurium; test: Toxic mutagenic effect in Salmonella Typhimurium TA100 in presence of rat liver microsomes after 48 hrs by bacterial reverse mutation test; assay type: toxicity, organism-based; details: salmonella enterica subsp. enterica serovar typhimurium
[13] = test system: Salmonella typhimurium; test: Toxic mutagenic effect in Salmonella Typhimurium TA1537 in presence of rat liver microsomes after 48 hrs by bacterial reverse mutation test; assay type: toxicity, organism-based; details: salmonella enterica subsp. enterica serovar typhimurium
[14] = target: T1, CYP1A1/CYP1A2 (Homo sapiens, UniProt P04798); test: Effect on CYP1A1/CYP1A2 in human liver assessed as 7-ethoxyresorufin O-deethylation at 100 uM relative to control; assay type: ADME, tissue-based; details: probe 7-ethoxyresorufin, read-out: Activity
T1 sequence (P04798 whole entry): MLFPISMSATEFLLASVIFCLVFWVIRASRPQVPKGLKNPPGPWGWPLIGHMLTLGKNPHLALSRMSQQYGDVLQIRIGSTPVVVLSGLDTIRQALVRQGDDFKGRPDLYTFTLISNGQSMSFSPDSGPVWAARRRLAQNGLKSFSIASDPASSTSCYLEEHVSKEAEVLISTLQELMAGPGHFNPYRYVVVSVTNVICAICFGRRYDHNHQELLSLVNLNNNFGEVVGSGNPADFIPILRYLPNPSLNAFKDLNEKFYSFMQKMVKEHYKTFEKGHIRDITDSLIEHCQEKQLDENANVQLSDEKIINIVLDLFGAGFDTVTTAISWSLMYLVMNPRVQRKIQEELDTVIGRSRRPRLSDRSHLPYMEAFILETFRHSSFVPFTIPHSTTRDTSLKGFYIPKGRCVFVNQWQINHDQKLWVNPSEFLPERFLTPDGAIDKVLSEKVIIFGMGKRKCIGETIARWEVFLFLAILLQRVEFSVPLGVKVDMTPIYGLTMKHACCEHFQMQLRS
How it was run: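 Human liver microsomes (0.1–0.5 mg protein) in 0.1 M phosphate pH 7.4 with 0.1 mM EDTA and NADPH-generating system. […] Metabolite formation by HPLC, in triplicate; mean expressed as % of control.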

[15] = target: T2, CYP2A6 (Homo sapiens, UniProt P11509); test: Effect on CYP2A6 in human liver assessed as coumarin 7-hydroxylation at 100 uM relative to control; assay type: ADME, tissue-based; details: probe coumarin, read-out: Activity
T2 sequence (P11509 whole entry): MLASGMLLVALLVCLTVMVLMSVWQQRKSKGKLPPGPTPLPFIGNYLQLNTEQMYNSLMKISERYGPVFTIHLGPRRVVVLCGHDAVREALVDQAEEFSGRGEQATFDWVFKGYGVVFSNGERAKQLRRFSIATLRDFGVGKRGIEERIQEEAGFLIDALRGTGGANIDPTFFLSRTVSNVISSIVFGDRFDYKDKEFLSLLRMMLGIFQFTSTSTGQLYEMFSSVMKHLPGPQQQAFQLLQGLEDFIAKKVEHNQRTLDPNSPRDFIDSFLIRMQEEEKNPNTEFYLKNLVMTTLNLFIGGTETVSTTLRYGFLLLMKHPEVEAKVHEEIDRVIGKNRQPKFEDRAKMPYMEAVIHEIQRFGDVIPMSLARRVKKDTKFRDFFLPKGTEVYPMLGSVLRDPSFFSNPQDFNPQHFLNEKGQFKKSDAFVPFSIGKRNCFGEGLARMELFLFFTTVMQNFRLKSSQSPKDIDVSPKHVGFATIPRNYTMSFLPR

[16] = target: CYP2E1 (Homo sapiens, UniProt P05181); test: Effect on CYP2E1 in human liver assessed as chlorzoxazone 6-hydroxylation at 100 uM relative to control; assay type: ADME, tissue-based; details: probe chlorzoxazone, read-out: Activity
[17] = test system: Mycobacterium tuberculosis; test: Antimycobacterial activity against Mycobacterium tuberculosis Kurono infected ICR mouse assessed as reduction in viable lung bacterial count at 160 mg/kg, po administered once daily measured after 28 days; assay type: functional
How it was run: (§3)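 ICR mice infected via caudal vein with 8.6 × 10^4 CFU M. tuberculosis Kurono; after 28 d, stratified randomisation (n = 5/group), then oral dosing once daily for 28 d in 5% gum arabic, 2-fold dose series. Lungs homogenised in water, dilutions plated on 7H11 agar, colonies counted after 14 d at 37 °C; log10 CFU.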

[18] = Cmax in human at 850 mg, po; assay type: ADME, organism-based; parameters: dose 850 mg, route oral; details: in vivo
[19] = AUC (0 to t) in human at 850 mg, po; assay type: ADME, organism-based; details: plasma
[20] = AUC (0 to t) in human at 300 mg, po; assay type: ADME, organism-based; details: plasma
[21] = test system: Mycobacterium tuberculosis; test: Antimycobacterial activity against Mycobacterium tuberculosis Kurono infected ICR mouse assessed as reduction in viable lung bacterial count at 5 mg/kg, po administered once daily measured after 28 days; assay type: functional; how it was run: as §3
[22] = Plasma concentration in Mycobacterium bovis BCG infected tuberculosis mouse model at 5 mg/kg, po after 16 hrs; assay type: ADME, organism-based; parameters: dose 5 mg/kg, route oral
How it was run: (§4)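 The agent, dissolved or suspended in 5% gum arabic, was then given orally. At each time point, about 1 ml of blood was drawn from the abdominal post cava under ether into a heparinised syringe and centrifuged at 3,000 rpm, 5 °C. Plasma (0.1 ml) was mixed with 0.2 ml acetonitrile.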

[23] = Plasma concentration in Mycobacterium bovis BCG infected tuberculosis mouse model at 5 mg/kg, po after 2 hrs; assay type: ADME, organism-based; parameters: dose 5 mg/kg, route oral; how it was run: as §4
[24] = Plasma concentration in Mycobacterium bovis BCG infected tuberculosis mouse model at 5 mg/kg, po after 4 hrs; assay type: ADME, organism-based; parameters: dose 5 mg/kg, route oral; how it was run: as §4
[25] = test system: Mycobacterium tuberculosis; test: Antimycobacterial activity against Mycobacterium tuberculosis Kurono infected ICR mouse assessed as reduction in viable lung bacterial count at 3.5 mg/kg, po administered once daily measured after 28 days; assay type: functional; how it was run: as §3
[26] = Plasma concentration in Mycobacterium bovis BCG infected tuberculosis mouse model at 5 mg/kg, po after 0.5 hrs; assay type: ADME, organism-based; parameters: dose 5 mg/kg, route oral; how it was run: as §4
[27] = Plasma concentration in Mycobacterium bovis BCG infected tuberculosis mouse model at 5 mg/kg, po after 1 hr; assay type: ADME, organism-based; parameters: dose 5 mg/kg, route oral; how it was run: as §4
[28] = Plasma concentration in Mycobacterium bovis BCG infected tuberculosis mouse model at 5 mg/kg, po after 8 hrs; assay type: ADME, organism-based; parameters: dose 5 mg/kg, route oral; how it was run: as §4
[29] = test system: Mycobacterium tuberculosis; test: Antimycobacterial activity against Mycobacterium tuberculosis Kurono infected ICR mouse assessed as reduction in viable lung bacterial count at 40 mg/kg, po administered once daily measured after 28 days; assay type: functional; how it was run: as §3

Sequence of CYP2E1 (P05181 whole entry): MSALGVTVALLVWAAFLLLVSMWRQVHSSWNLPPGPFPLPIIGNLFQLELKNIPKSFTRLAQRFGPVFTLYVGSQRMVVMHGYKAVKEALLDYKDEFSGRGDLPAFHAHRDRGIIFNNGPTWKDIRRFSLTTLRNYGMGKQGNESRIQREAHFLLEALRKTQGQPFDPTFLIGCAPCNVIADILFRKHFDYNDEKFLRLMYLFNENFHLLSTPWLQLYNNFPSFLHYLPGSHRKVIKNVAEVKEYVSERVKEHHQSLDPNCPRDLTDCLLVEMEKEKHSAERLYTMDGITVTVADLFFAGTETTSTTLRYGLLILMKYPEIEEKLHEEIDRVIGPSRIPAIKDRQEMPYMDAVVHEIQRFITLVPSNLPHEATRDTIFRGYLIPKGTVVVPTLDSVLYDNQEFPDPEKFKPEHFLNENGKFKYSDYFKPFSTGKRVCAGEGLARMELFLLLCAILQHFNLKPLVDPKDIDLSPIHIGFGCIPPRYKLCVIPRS

## C[C@]1(COc2ccc(N3CCC(Oc4ccc(OC(F)(F)F)cc4)CC3)cc2)Cn2cc([N+](=O)[O-])nc2O1
[1]
  Activity: Stable
[2]
  Activity: Dose-dependent effect
[3]
  Activity: Non-toxic
[4]
  Activity: Stable
[5]
  Activity: Dose-dependent effect
[6]
  Activity: Non-toxic
[7]
  Activity: Stable
[8]
  Activity: Stable
[9]
  Activity: Stable
[10]
  Activity: Stable
[11]
  Activity: Dose-dependent effect
[12]
  Activity: Non-toxic
[13]
  Activity: Non-toxic

## O=c1cc(-c2ccccc2)oc2c1ccc1ccccc12 [ALPHA-NAPHTHOFLAVONE]
[14]
  activity at 100 µM: 3.8%

## CCN(CC)C(=S)S [DITIOCARB]
[15]
  activity at 100 µM: 38.2%
[16]
  activity at 100 µM: 55%

## CC[C@@H](CO)NCCN[C@@H](CC)CO [ETHAMBUTOL]
[17]
  Activity: 95%
[18]
  Cmax: 3700 ng/mL
[19]
  AUC(0-t): 13000 ng·h/mL

## NNC(=O)c1ccncc1 [ISONIAZID]
[20]
  AUC(0-t): 22900 ng·h/mL
[21]
  Activity: 95%

## NC(=O)c1cnccn1 [PYRAZINAMIDE]
[17]
  Activity: 95%

## CO[C@H]1/C=C/O[C@@]2(C)Oc3c(C)c(O)c4c(O)c(c(/C=N/N5CCN(C)CC5)c(O)c4c3C2=O)NC(=O)/C(C)=C\C=C\[C@H](C)[C@H](O)[C@@H](C)[C@@H](O)[C@@H](C)[C@H](OC(C)=O)[C@@H]1C [RIFAMPIN]
[22]
  concentration at 16 h: 660 ng/mL
[23]
  concentration at 2 h: 4520 ng/mL
[24]
  concentration at 4 h: 3820 ng/mL
[25]
  Activity: 95%
[26]
  concentration at 0.5 h: 3330 ng/mL
[27]
  concentration at 1 h: 4490 ng/mL
[28]
  concentration at 8 h: 3180 ng/mL

## CN[C@@H]1[C@H](O[C@H]2[C@H](O[C@H]3[C@H](O)[C@@H](O)[C@H](N=C(N)N)[C@@H](O)[C@@H]3N=C(N)N)O[C@@H](C)[C@]2(O)C=O)O[C@@H](CO)[C@H](O)[C@H]1O [STREPTOMYCIN]
[29]
  Activity: 95%
